Assay results as given in ChEMBL document CHEMBL3352563, “Design, synthesis and molecular docking of substituted 3-hydrazinyl-3-oxo-propanamides as anti-tubercular agents” (Bioorg Med Chem Lett, 2014).
In brackets after ≈: the same amount, converted by molar mass.

Experiments:
[1] = system: Mycobacterium tuberculosis; test: Anti-tubercular activity against Mycobacterium tuberculosis H37Rv by resazurin microtitre assay; assay type: functional
Summary of the method: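 Value is the minimum inhibitory concentration (MIC) found by the resazurin microtitre (REMA) method.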

[2] = target: T1, Serine/threonine-protein kinase PknB (Mycobacterium tuberculosis, UniProt P9WI81); test: Inhibition of Mycobacterium tuberculosis PknB
T1 sequence (P9WI81 whole entry): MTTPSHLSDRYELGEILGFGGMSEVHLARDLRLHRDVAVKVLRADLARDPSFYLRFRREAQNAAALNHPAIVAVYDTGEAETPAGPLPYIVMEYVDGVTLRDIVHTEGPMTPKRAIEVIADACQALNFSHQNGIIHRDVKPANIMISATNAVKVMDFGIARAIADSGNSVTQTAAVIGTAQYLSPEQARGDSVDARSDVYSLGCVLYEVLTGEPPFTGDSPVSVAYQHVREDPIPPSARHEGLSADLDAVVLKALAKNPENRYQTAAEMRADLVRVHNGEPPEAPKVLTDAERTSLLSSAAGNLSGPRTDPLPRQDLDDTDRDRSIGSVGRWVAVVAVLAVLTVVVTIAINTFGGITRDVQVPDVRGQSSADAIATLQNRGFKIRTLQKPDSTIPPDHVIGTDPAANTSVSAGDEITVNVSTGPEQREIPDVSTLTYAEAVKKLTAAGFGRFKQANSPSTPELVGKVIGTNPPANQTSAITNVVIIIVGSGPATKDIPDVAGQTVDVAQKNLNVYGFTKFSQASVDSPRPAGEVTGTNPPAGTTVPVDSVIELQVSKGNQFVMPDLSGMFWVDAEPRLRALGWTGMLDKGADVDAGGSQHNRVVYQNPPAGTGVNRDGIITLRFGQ

For `NNC(=O)CC(=O)Nc1ccc(C(=O)O)cc1`, the MIC [1] was 12.5 µg/mL (≈ 52.7 µM) and the Ki [2] was 3.86 µM.

Compound `NNC(=O)CC(=O)Nc1ccc(F)c(Cl)c1` has an MIC [1] of 50 µg/mL (≈ 204 µM) and a Ki [2] of 3.53 µM.

For `NNC(=O)CC(=O)Nc1ccccc1[N+](=O)[O-]`, the MIC [1] was greater than 100 µg/mL and the Ki [2] was 22.9 µM.

With `NNC(=O)CC(=O)Nc1cccc([N+](=O)[O-])c1` the MIC [1] was greater than 100 µg/mL and the Ki [2] was 12.5 µM.

With `NNC(=O)CC(=O)Nc1ccc([N+](=O)[O-])cc1` the MIC [1] was greater than 100 µg/mL and the Ki [2] was 10.8 µM.

`NNC(=O)CC(=O)Nc1ccc([N+](=O)[O-])cc1[N+](=O)[O-]` gave an MIC [1] greater than 100 µg/mL and a Ki [2] of 6.38 µM.

`NNC(=O)CC(=O)Nc1cc(Cl)cc(Cl)c1` showed an MIC [1] greater than 100 µg/mL and a Ki [2] of 7.68 µM.

Work on `NNC(=O)CC(=O)Nc1ccc(Cl)c(Cl)c1` yielded an MIC [1] greater than 100 µg/mL and a Ki [2] of 9.21 µM.

In the case of `COc1ccc(OC)c(NC(=O)CC(=O)NN)c1`, the MIC [1] is reported as greater than 100 µg/mL and the Ki [2] is reported as 7.01 µM.

In the case of `COc1ccc(NC(=O)CC(=O)NN)c(OC)c1`, the MIC [1] is reported as greater than 100 µg/mL and the Ki [2] is reported as 5.25 µM.

With `CCN(CC)c1ccc(NC(=O)CC(=O)NN)cc1` the MIC [1] was 100 µg/mL (≈ 378 µM) and the Ki [2] was 13.1 µM.

`CCCCc1ccc(NC(=O)CC(=O)NN)cc1` was tested, and the MIC [1] was 12.5 µg/mL (≈ 50.1 µM) and the Ki [2] was 26.5 µM.

Work on `CCCc1ccc(NC(=O)CC(=O)NN)cc1` yielded an MIC [1] of 12.5 µg/mL (≈ 53.1 µM) and a Ki [2] of 9.04 µM.

`NNC(=O)CC(=O)Nc1ccc(S(=O)(=O)O)cc1` gave an MIC [1] of 50 µg/mL (≈ 183 µM) and a Ki [2] of 7.59 µM.

With `NNC(=O)CC(=O)Nc1ccccc1C(=O)O` the MIC [1] was 50 µg/mL (≈ 211 µM) and the Ki [2] was 7.32 µM.

Work on `NNC(=O)CC(=O)NCc1ccco1` yielded an MIC [1] greater than 100 µg/mL and a Ki [2] of 18.5 µM.

Compound `NNC(=O)c1ccncc1` [ISONIAZID] has an MIC [1] of 0.02 µg/mL (≈ 0.146 µM).

With `CO[C@H]1/C=C/O[C@@]2(C)Oc3c(C)c(O)c4c(O)c(c(/C=N/N5CCN(C)CC5)c(O)c4c3C2=O)NC(=O)/C(C)=C\C=C\[C@H](C)[C@H](O)[C@@H](C)[C@@H](O)[C@@H](C)[C@H](OC(C)=O)[C@@H]1C` [RIFAMPIN] the MIC [1] was 0.01 µg/mL (≈ 0.0122 µM).
